Measurements: publication PMC9880397 (Heliyon, 2023)

Legend:
Type in all cases: cell-based
[1] = system: MCF-7 human breast cancer cells; assay: SRB cytotoxicity assay, MCF-7 cells; settings: for IC50: MCF7, 48 h, read-out: IC50 against MCF-7 cells
Outline: (§1)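 Cells from ATCC, seeded at about […] in fresh medium at 37 ᵒC and <5% CO2. After 24 h, a DMSO series of test compound (up to 100 μg/mL) was added, then incubated 48 h. Read-out was A570, with DMSO control set as 100% viability.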

[2] = system: A-549 (Lung) human cancer cells; assay: SRB cytotoxicity assay, A-549 cells; settings: A549, read-out: % Viability of cancer cells A-549
Outline: as §1

[3] = system: HEPG-2 (Liver) human cancer cells; assay: SRB cytotoxicity assay, HEPG-2 cells
Outline: as §1

[4] = system: HCT-116 (Colon) human cancer cells; assay: SRB cytotoxicity assay, HCT-116 cells; settings: HCT-116, read-out: % Viability of cancer cells HCT-116
Outline: as §1

[5] = MCF7, read-out: % Viability of cancer cells MCF-7
[6] = HepG2, read-out: % Viability of cancer cells HEPG-2

SMILES | IC50 [1] | viability at 41.5 µM [1, 5] | viability at 83 µM [1, 5] | viability at 124.5 µM [1, 5] | viability at 166 µM [1, 5] | viability at 41.5 µM [2] | viability at 83 µM [2] | viability at 124.5 µM [2] | viability at 166 µM [2] | IC50 ([3]; HepG2, 48 h, read-out: IC50 against HEPG-2 cells) | viability at 41.5 µM [3, 6] | viability at 83 µM [3, 6] | viability at 124.5 µM [3, 6] | viability at 166 µM [3, 6] | viability at 41.5 µM [4] | viability at 83 µM [4] | viability at 124.5 µM [4] | viability at 166 µM [4]
COc1cccc2c1C(=O)c1c(O)c3c(c(O)c1C2=O)C[C@@](O)(C(=O)CO)C[C@@H]3O[C@H]1C[C@H](N)[C@H](O)[C@H](C)O1 [Doxorubicin, doxorubicin, reference compound] | 9.66 µM |  |  |  |  |  |  |  |  |  |  |  |  |  |  |  |  | 
O=[N+]([O-])c1ccc(NC(=S)NN=Cc2ccccn2)cc1 [HL^1, 4-(4-Nitrophenyl)-1-((pyridin-2-yl)methylene)thiosemicarbazide] | 52.4 µM | 60% | 26.4% | 23.2% | 9.6% | 71.9% | 70.7% | 69.6% | 64.1% | 80 µM | 76% | 48% | 39.2% | 33.2% | 80% | 76% | 63.6% | 60.4%
COc1ccc(OC)c(NC(=S)NN=Cc2ccccn2)c1 [HL^2, 4-(2,5-Dimethoxyphenyl)-1-((pyridin-2-yl)methylene)thiosemicarbazide] | 145 µM |  |  |  |  |  |  |  |  |  |  |  |  |  |  |  |  | 
